Screens deposited in PubChem by several laboratories.
Compounds with a hit are over-represented: about 4% of the library has one in this group of screens.
UPR CHOP act = activators of apoptotic arm of unfolded protein response (CHOP) | CHO-CHOP luciferase reporter, UPR activation, luminescence; percent of tunicamycin response over DMSO baseline | activation, % at 10 µM | 330,000 compounds, 0.34% hits;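 active = at 10 µM dose, activation of 40% or more, normalized to positive control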;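 also: 100% = tunicamycin at 10 µg/mL and 0% = DMSO alone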
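Assay system: CHO cells with stable CHOP pathway luciferase reporter; Buffer or medium: F12 plus 10% serum; Times: 16-18 h cell attachment, then 6 h compound exposure, 37 °C; Signal: luciferase luminescence; Read-out basis: percent activation relative to tunicamycin control; Control set: tunicamycin high control, DMSO low control.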
Granule exo inh = blocks lytic granule exocytosis. 360,000 compounds, 0.66% hits. inhibition, % at 10 µM. TALL-104 LAMP-1 surface exposure, flow cytometry; cells stimulated with thapsigargin and PMA. AID 651702;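 active = inhibition above about 55%, limit read from the data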
UPR XBP1 act = activators of adaptive arm of unfolded protein response (XBP1); activation, % at 20 µM; 330,000 compounds, 0.33% hits; CHO-XBP1 luciferase reporter, IRE1-XBP1 UPR activation, luminescence; percent of tunicamycin response, DMSO as zero;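 active = versus positive control, 20 µM dose yields 30% or more activation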;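 also: 100% = tunicamycin at 10 µg/mL and 0% = DMSO only wells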
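assay system = CHO-XBP1 luciferase reporter cells | amount = 1000 cells/well | buffer or medium = F12 plus 10% FBS | compound dosing = single point, 20 µM final compound, 1% DMSO | incubation = 16-18 h cell attachment at 37 °C, then 6 h compound exposure | detection = Steady-Glo luminescence read | controls = tunicamycin 10 µg/mL and vehicle-only wells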
Mdm2-MdmX inh = human Mdm2/MdmX binding inhibition | O15151+Q00987 | SaOS-2 split-luciferase Mdm2/MdmX complementation, luminescence | 330,000 compounds, 3% hits | inhibition, % at 8 µM;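 active = inhibition of at least 50% at 8 µM in the primary screen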
ABHD5 PLIN5 PPI = ABHD5-PLIN5 protein interaction inhibition; Q00G26+Q8WTS1; Split G. princeps luciferase complementation, luminescence, 4 h; inhibition, % at 4 µM; 360,000 compounds, 0.78% hits;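 active = inhibition above the mean inhibition across every tested compound plus 3 SD, cut at about 22% in these data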;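 also: 0% = DMSO only wells and the 100% control is not disclosed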
ABHD5-PLIN5 conf = confirmation of human ABHD5-PLIN5 interaction inhibitors; shares compounds with ABHD5 PLIN5 PPI; AID 651612; biochemical ABHD5-PLIN5 interaction, luminescence; inhibition, % at 4 µM; 2,200 compounds, 67% hits; in the data active = inhibition above about 23%;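 also: 0% = DMSO vehicle wells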
HNF4 counter = counter-screen for ABHD5-PLIN5 inhibitors: HNF4 split-luciferase | 2,200 compounds, 77% hits | inhibition, % at 4 µM | shares compounds with ABHD5 PLIN5 PPI | HNF4 dimerization, luminescence, biochemical | AID 651674;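 active = mean inhibition across replicate wells exceeding the computed hit threshold, cut at about 13% in these data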;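 also: light from luciferase halves that rejoin when HNF4 fusion proteins dimerize; 0% = DMSO only wells and the 100% control is not given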
The depositor's hits bear a star; / = no result given.

SMILES | UPR CHOP act | Granule exo inh | UPR XBP1 act | Mdm2-MdmX inh | ABHD5 PLIN5 PPI | ABHD5-PLIN5 conf | HNF4 counter
COc1cc(CNc2ncc(-c3ccc(Br)cc3)n2C)cc(OC)c1OC | -1 | -6 | -2 | 27 | 5 | / | /
O=[N+]([O-])/C=C/c1cc2ccccc2[nH]1 | 1 | -7 | -3 | -9 | 41* | 71* | 58*
COc1ccc(/C=C/C(=O)c2ccc(NC3=NCCCS3)cc2)cc1OC | 2 | 1 | -5 | 19 | 36* | 47* | 40*
COc1ccc(OCC(O)CN2CCC(CN3C(=O)c4cccc5cccc(c45)C3=O)CC2)cc1 (configuration not stated) | 1 | 7 | 0 | 19 | 25* | 6 | 3
C[C@H]1CN([C@@H](C)CO)C(=O)c2cc(NC(=O)Nc3cccc4ccccc34)ccc2O[C@@H]1CN(C)Cc1ccc(-c2ccccc2)cc1 | 0 | -5 | -1 | 21 | 12 | / | /
COc1ccc(C2=NOC(C(=O)NCc3ccc(F)cc3)C2)cc1OC (configuration not stated) | 0 | 5 | 7 | 44 | 0 | / | /
CCOC(=O)Cn1c(=N)n(CCOc2ccc3ccccc3c2)c2ccccc21 | 0 | 21 | 2 | 43 | 25* | 9 | 9
Cc1ccc(S(=O)(=O)Nc2ccccc2F)cc1C(=O)NCCCN1CCCC1=O | 1 | -1 | 1 | -25 | -1 | / | /
CC(C)C[C@H]1CNC(=S)N1C[C@H]1CCCN1C[C@H](Cc1ccc(O)cc1)N1C[C@H](Cc2ccc(O)cc2)N(CCc2ccccc2)C1=S | / | 46 | / | / | 23* | 8 | 2
O=C(/C=C/c1ccc(NC(=O)c2ccccc2-c2ccccc2C(=O)O)cc1)c1ccccc1 | 2 | -1 | -1 | 2 | 24* | 60* | 34*
COc1ccc(-c2nnc(NC(=O)C(C)C)s2)c(OC)c1 | 7 | 24 | 1 | -70 | -12 | / | /
O=C(/C=C/c1ccccc1)c1cc(Br)ccc(=O)c1O | 0 | 4 | 1 | 41 | 44* | 76* | 68*
Cc1ccc(C(=O)Nc2ccccc2C(=O)N2CCCCC2C)cc1 (configuration not stated) | -1 | -2 | -6 | 9 | 106* | -1 | 5
CCCn1nc2cc(C(=O)N(CC)c3ccc(OC)cc3)ccc2c1OCC | 0 | -1 | -1 | -8 | 71* | 3 | 0
CN1CCN(C(=O)c2ccc3c(c2)N(Cc2cccc(Cl)c2)C(=O)c2ccccc2S3(=O)=O)CC1 | -1 | -14 | -3 | 7 | 10 | / | /
O=C1Nc2ccc(Br)cc2/C1=C/C1CC=CCC1 (configuration not stated) | 2 | -1 | -2 | 36 | 25* | 53* | 38*
COc1ccccc1/C=N/Nc1cc(C)nc2ccc(C)cc12 | 0 | -7 | -2 | -38 | -4 | / | /
CCC[C@@H](CN1CCC[C@H]1CN1C(N)=NC[C@@H]1Cc1ccccc1)N1C[C@@H]([C@H](C)CC)N(CCc2ccc(Cl)c(Cl)c2)C1=N | 0 | 12 | 2 | -3 | 26* | 12 | 3
CCCc1c(C(=O)Nc2ccc(F)cc2C)cnn1-c1ccccc1 | 0 | -5 | -2 | 47 | 3 | / | /
Cc1ccccc1NC(=O)Cc1nc(COC(=O)CCC(=O)c2ccccc2)cs1 | -1 | 3 | -2 | 16 | 5 | / | /
O=[N+]([O-])c1cccc(-c2ccc(/C=N/Nc3nc(N4CCCCC4)nc(N4CCCCC4)n3)o2)c1 | 4 | -1 | 0 | 46 | 0 | / | /
O=S(=O)(Nc1ccc(Cl)cc1)c1ccc(N2CCOCC2)c(NC(=S)NCCN2CCOCC2)c1 | 2 | 9 | -3 | -3 | 31* | -5 | 48*
CC(C)CC(=O)Nc1cccc2c1C(=O)N(c1ccccc1)C2=O | 0 | 1 | -1 | 9 | -2 | / | /
O=C(NCc1ccco1)Nc1ccc2nsnc2c1 | 6 | 8 | 0 | 9 | 38* | 50* | 82*
CC(C)c1nc2n[nH]c(N)c2c2c1CCCC2 | 0 | 4 | 3 | 28 | 12 | / | /
SMILES | UPR CHOP act | Granule exo inh | UPR XBP1 act | Mdm2-MdmX inh | ABHD5 PLIN5 PPI | ABHD5-PLIN5 conf | HNF4 counter
CSc1nnc(-c2sccc2OCc2ccccc2)n1C | -1 | 0 | -1 | 15 | 0 | / | /
CC(C)C(C)(C#N)NC(=O)CSc1nc2scc(-c3ccco3)c2c(=O)n1-c1ccccc1 (configuration not stated) | -1 | 1 | -1 | -24 | 25* | 30* | 93*
COC(=O)c1c(NC(=O)COC(=O)c2ccccc2O)sc2c1CCCCC2 | 2 | -1 | 2 | 30 | -1 | / | /
N/C(=N\OC(=O)c1ccc(Cl)c(Cl)c1)c1ccccn1 | -2 | 4 | -4 | -136 | 5 | / | /
COc1ccc(CN2CCC(N3CCC(C(=O)N4CCOCC4)CC3)CC2)c(F)c1 | 2 | 2 | -2 | 22 | 0 | / | /
C#CCOCCOCCOCCNc1nc(N2CCOCC2)nc(N2CCN(C(=O)CCCCCCCCCCNC(=O)[C@H](CO)n3cc(CCCSC)nn3)CC2)n1 | 1 | -5 | -2 | 11 | 16 | / | /
C=CCN(CC=C)Cc1c(O)ccc2c1oc(=O)c1ccccc12 | 0 | -2 | 1 | 37 | 68* | 14 | 17*
CC(=O)C(=Cc1ccc(Cl)cc1)C(=O)c1ccccc1 | / | 9 | / | / | 85* | 102* | 98*
CC(=O)Nc1ccc(S(=O)(=O)N(C)c2ccc(OCC(=O)Nc3ccccc3C(C)=O)cc2)cc1 | 1 | -4 | -1 | 13 | 0 | / | /
Cc1ccccc1OCC(=O)N1N=C(C(F)(F)F)CC1(O)C(C)(C)C (configuration not stated) | -1 | 3 | 0 | 12 | 4 | / | /
O=C(/C=C/c1ccccc1)c1ccc2ccccc2c1 | / | 32 | / | / | 53* | 76* | 63*
C#CCOCCOCCOCCNc1nc(N2CCN(C(=O)CCCCCCCCCCNC(=O)Cn3cc(CCCCCN)nn3)CC2)nc(N2CCN(C(=O)CCCCCCCCCCNC(=O)Cn3cc(C[C@@H](C)O)nn3)CC2)n1 | 0 | 2 | 1 | 36 | 47* | 5 | -14
